Laboratory results published in ChEMBL document CHEMBL2429859, “Inhibiting aberrant signal transducer and activator of transcription protein activation with tetrapodal, small molecule Src homology 2 domain binders: promising agents against multiple myeloma” (J Med Chem, 2013).
Active and inactive are the calls of the source. The calls are words filed in the database; no cut-off is given here.

Assays:
JJN-3 = experiment: Induction of apoptosis in human JJN-3 cells at 10 to 15 uM by annexin V/propidium iodide staining-based flow cytometric analysis; type: functional, cell-based
Summary of the method: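 Apoptosis was measured by flow cytometry of Annexin V and propidium iodide staining. Viable, early apoptotic and late apoptotic cells were scored by quadrant, with time points at 24 and 48 h.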

OCI-AML2 = experiment: Cytotoxicity against human OCI-AML2 cells assessed as cell viability after 72 hrs by MTS assay; type: functional, cell-based; conditions: OCI-AML2, 72 h
Summary of the method: (§1)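 Cells were seeded at 1-3 x 10^4 per well into wells already holding compound or vehicle, in triplicate. Incubation was 72 h at 37 °C in 5% CO2. Viability was read by MTS colorimetry relative to DMSO control, and EC50 was fitted to a standard dose-response curve where applicable.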

DU-145 = experiment: Cytotoxicity against human DU145 cells assessed as cell viability after 72 hrs by MTS assay; type: functional, cell-based; conditions: DU-145, 72 h; summary of the method: as §1
SK-MM-2 = experiment: Cytotoxicity against human SKMM-2 cells assessed as inhibition of cell viability after 72 hrs by MTT assay; type: functional, cell-based
Summary of the method: (§2)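 Myeloma lines were seeded at 1-3 x 10^4 cells per well onto compound or vehicle, in triplicate, and cultured 72 h at 37 °C in 5% CO2. Viability was measured colorimetrically by MTT assay relative to DMSO control. EC50 was fitted to a standard dose-response curve where applicable.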

[1] = biological target: T1, Signal transducer and activator of transcription 3 (Homo sapiens, UniProt P40763); experiment: Inhibition of Stat3 in human JJN-3 cells assessed as downregulation of c-Myc protein expression after 6 hrs by Western blot analysis; type: cell-based
T1 sequence (P40763 whole entry): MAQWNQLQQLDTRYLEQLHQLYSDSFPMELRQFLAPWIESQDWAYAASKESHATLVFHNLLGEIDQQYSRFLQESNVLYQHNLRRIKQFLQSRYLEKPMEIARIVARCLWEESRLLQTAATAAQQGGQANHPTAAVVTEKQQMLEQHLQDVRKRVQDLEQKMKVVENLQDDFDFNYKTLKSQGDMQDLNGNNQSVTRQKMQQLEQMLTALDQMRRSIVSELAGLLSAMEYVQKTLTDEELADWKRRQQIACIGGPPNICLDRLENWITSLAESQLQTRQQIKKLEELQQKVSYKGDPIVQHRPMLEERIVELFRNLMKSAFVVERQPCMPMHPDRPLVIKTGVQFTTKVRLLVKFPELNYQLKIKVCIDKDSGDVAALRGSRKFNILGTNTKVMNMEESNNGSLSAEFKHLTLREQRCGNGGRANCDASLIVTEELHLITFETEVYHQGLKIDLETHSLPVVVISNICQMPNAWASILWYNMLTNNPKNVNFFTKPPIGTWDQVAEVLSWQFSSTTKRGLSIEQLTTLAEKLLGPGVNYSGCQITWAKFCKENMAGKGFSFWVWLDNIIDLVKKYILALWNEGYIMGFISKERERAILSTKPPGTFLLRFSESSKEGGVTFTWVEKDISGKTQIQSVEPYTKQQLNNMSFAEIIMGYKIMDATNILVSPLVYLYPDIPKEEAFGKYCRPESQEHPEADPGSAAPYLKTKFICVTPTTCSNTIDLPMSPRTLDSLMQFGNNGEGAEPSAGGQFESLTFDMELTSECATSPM
Summary of the method: (§3)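 Treated cells were washed in cold PBS and lysed 30 min on ice in Tris-HCl pH 7.4/NaCl/EDTA/1% NP-40 with PMSF, vanadate and protease inhibitors. Lysates were Bradford-normalized, and 10-30 µg protein was run on 7-10% SDS-PAGE and transferred to PVDF. Blots were blocked in 5% BSA/TBST, probed overnight at 4 °C, then with HRP secondary, and detected by ECL.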

RPMI-8226 [2] = experiment: Cytotoxicity against human RPMI8226 cells assessed as inhibition of cell viability after 72 hrs by MTT assay; type: functional, cell-based; summary of the method: as §2
[3] = biological target: T2, Signal transducer and activator of transcription 5A (Homo sapiens) (UniProt P42229); experiment: Inhibition of GM-CSF-induced Stat5 phosphorylation in serum-starved human U937 cells at 10 to 20 uM incubated for 4 hrs prior to GM-CSF induction measured after 15 mins by phopsho-flow cytometric analysis; type: cell-based; conditions: U-937
T2 sequence (whole entry): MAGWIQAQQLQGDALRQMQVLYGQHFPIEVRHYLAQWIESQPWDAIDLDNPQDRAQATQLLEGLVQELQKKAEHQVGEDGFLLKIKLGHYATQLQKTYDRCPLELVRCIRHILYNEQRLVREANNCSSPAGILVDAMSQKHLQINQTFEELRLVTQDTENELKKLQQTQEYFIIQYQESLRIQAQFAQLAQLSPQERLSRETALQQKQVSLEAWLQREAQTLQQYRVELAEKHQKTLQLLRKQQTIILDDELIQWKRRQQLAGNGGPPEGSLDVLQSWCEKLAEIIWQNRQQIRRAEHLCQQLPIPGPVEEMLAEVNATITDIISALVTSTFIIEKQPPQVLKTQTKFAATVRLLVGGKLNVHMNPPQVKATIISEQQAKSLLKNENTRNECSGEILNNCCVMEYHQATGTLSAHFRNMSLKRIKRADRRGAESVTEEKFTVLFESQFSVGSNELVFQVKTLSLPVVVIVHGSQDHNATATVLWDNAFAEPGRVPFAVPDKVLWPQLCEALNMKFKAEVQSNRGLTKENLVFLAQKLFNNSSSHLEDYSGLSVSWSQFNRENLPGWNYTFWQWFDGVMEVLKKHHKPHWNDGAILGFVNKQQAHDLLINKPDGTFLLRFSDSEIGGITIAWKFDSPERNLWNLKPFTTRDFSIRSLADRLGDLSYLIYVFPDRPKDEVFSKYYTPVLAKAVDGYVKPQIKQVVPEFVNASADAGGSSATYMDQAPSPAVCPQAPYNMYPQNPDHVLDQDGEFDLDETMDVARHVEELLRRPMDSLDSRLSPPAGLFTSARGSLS
Summary of the method: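 Serum-starved U937 cells were pretreated with compound for 4 h, then stimulated 15 min with IL-6 (Stat3), GM-CSF (Stat5) or IFN (Stat1). Phosphorylation of each STAT was quantified by phospho-flow cytometry.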

[4] = biological target: T1, Signal transducer and activator of transcription 3; experiment: Inhibition of Stat3-mediated luciferase expression in human XG6 cells after 6 hrs; type: cell-based
Summary of the method: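 Myeloma cells stably carried a Stat3-driven firefly luciferase reporter (puromycin-selected) and a CMV-driven Renilla luciferase internal control (hygromycin-selected), each selected for 2 weeks. After drug treatment, dual luciferase activity was read as relative luciferase units, firefly/Renilla.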

[5] = biological target: T1, Signal transducer and activator of transcription 3; experiment: Inhibition of Stat3 in human JJN-3 cells assessed as downregulation of BCL-xL protein expression; type: cell-based; summary of the method: as §3
RPMI-8226 [6] = experiment: Cytotoxicity against human RPMI8226 cells assessed as cell viability at 7.5 uM after 72 hrs by MTT assay; type: functional, cell-based; summary of the method: as §2
[7] = Cytotoxicity against CD138-positive BMNC isolated from multiple myeloma patient assessed as cell viability at 20 uM; type: functional; conditions: Homo sapiens, read-out: Activity
Summary of the method: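 Bone marrow mononuclear cells were isolated by Ficoll-Paque separation from 6 myeloma patient aspirates, cultured, and treated with compound. Cells were stained for CD138 and Annexin V, and the decrease in CD138+ (myeloma) and CD138- (non-myeloma) populations was reported.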

Compound: O=C(O)c1ccc(N(Cc2ccc(C3CCCCC3)cc2)C(=O)CN(Cc2ccccc2C(F)(F)F)S(=O)(=O)c2c(F)c(F)c(F)c(F)c2F)cc1O
- Activity (JJN-3): Active
- IC50 (OCI-AML2): 4.6 µM
- IC50 (DU-145): 14 µM
- inhibition (SK-MM-2): Dose-dependent effect
- inhibition [1]: Dose-dependent effect
- inhibition (RPMI-8226 [2]): Dose-dependent effect
- inhibition [3]: Active
- inhibition [4]: Dose-dependent effect
- inhibition [5]: inactive
- Activity (RPMI-8226 [6]): Active

Compound: Cc1ccc(S(=O)(=O)N(CC(=O)N(Cc2ccc(C3CCCCC3)cc2)c2ccc(C(=O)O)c(O)c2)Cc2ccccc2C(F)(F)F)cc1
- IC50 (OCI-AML2): 12 µM
- viability at 20 µM [7]: > 50%
- IC50 (DU-145): 16 µM
- inhibition (SK-MM-2): Dose-dependent effect
- inhibition [1]: Dose-dependent effect
- inhibition (RPMI-8226 [2]): Dose-dependent effect
- inhibition [3]: Active
- inhibition [4]: Dose-dependent effect
- inhibition [5]: inactive
